From ChEMBL document CHEMBL1133746 (J Med Chem, 2000)
*1 amine or outer side, *2 acyl side, *3 side chain or, on linkers, in order; H or OH if unused. Where a SMILES comes first, the peptide text is derived from it. [ ]: non-standard residue; d: D form. The star is where a group is joined. X2 = O=C(O)CN1C(=O)[C@H](N*)CSc2ccccc21; X1 = O=C([C@@H]1CC(O)CN1[*:1])[*:2]; Igl = N[C@H](C(=O)O)C1Cc2ccccc2C1; Hyp = O=C(O)[C@@H]1C[C@@H](O)CN1; 2Thi = N[C@@H](Cc1cccs1)C(=O)O

How the values were obtained:
[1] = molecular target: T1, B2 bradykinin receptor (Homo sapiens, UniProt P30411); assay: Ability to bind to human cloned B2 receptor in competition binding experiments with [3H]- bradykinin
T1 sequence (P30411 whole entry): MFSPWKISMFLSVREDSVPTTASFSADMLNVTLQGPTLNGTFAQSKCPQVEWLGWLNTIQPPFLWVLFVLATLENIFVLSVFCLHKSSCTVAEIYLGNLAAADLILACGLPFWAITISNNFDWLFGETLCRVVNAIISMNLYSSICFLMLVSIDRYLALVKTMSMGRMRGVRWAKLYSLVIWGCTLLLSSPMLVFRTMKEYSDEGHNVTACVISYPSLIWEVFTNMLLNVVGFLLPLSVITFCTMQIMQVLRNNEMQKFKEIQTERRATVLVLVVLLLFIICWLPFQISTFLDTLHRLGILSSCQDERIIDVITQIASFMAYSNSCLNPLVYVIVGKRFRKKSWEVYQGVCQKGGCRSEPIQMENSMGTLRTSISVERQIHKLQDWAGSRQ
Outline: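 Membranes were prepared from stably transfected CHO cells expressing the human B2 receptor. Cells were scraped into 20 mM TES pH 6.8 with 1 mM 1,10-phenanthroline, 140 µg/mL bacitracin and 0.1% BSA, and membranes were spun at 40000g for 15 min. Bound label was filtered on PEI-soaked GF/B filters, washed with ice-cold buffer and counted.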

[2] = organism: Homo sapiens; assay: Inhibition of contraction of human umbilical vein (HUV) induced by different concentrations of bradykinin was determined; type: functional; conditions: for Kb: read-out: pA2 (converted)
Outline: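 Human umbilical vein rings (3–4 mm) were mounted in Krebs organ baths at 37 °C with 95% O2/5% CO2. Captopril (10 µM), DL-thiorphan (1 µM), mepyramine (1 µM), atropine (1 µM), indomethacin (3 µM), NG-nitro-L-arginine (30 µM) and nifedipine (0.1 µM) were added. […] Means are of at least 3 experiments.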

[3] = molecular target: T2, B1 bradykinin receptor (Homo sapiens, UniProt P46663); assay: Ability to bind to human cloned B1 receptor in competition binding experiments with [3H][des-Arg10,Leu9]-Kallidin.
T2 sequence (P46663 whole entry): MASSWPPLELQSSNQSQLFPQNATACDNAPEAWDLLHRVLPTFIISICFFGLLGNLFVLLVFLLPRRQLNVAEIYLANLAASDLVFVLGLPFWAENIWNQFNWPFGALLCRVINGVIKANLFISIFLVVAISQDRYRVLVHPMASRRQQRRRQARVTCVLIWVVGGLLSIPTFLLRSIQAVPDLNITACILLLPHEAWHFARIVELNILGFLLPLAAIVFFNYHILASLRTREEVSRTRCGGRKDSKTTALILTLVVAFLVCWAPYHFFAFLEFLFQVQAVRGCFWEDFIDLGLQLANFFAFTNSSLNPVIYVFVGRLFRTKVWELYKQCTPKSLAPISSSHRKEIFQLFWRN
Outline: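 Membranes from stably transfected human embryonic kidney 293 cells expressing the human B1 receptor were used. Cells were scraped into 25 mM TES pH 7.4 with 1 mM 1,10-phenanthroline, 140 µg/mL bacitracin and 0.1% BSA, and membranes were spun at 40000g for 15 min. Incubation was with 1 nM [3H][des-Arg10,Leu9]-kallidin for 60 min. Nonspecific binding was taken with 10 µM [des-Arg10,Leu9]-kallidin. Bound label was collected by filtration on PEI-soaked GF/B filters and counted by scintillation.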

[4] = organism: Homo sapiens; assay: Ability to inhibit contraction of human umbilical vein (HUV) induced by [des-Arg10]-Kallidin was determined.; type: functional; conditions: read-out: pA2 (converted)
Outline: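 Human umbilical vein rings (3–4 mm) were kept overnight at 37 °C in Krebs with penicillin/streptomycin under 95% O2/5% CO2 to induce B1. They were then set in organ baths at 37 °C with captopril, thiorphan, mepyramine, atropine, indomethacin, NG-nitro-L-arginine and nifedipine added. [des-Arg10]-kallidin concentration-response curves were run 30 min later, with antagonist or vehicle added 15 min before. Means are of at least 3 experiments.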

Ki [1] [nM] | Ki [3] [nM] | Compound | Kb [2] [nM] | Kb [4] [nM] | pKp [2] | pD2 [2]
325 | 5.6 | NC(N)=NCCC[C@@H](N)C(=O)N[C@@H](CCCN=C(N)N)C(=O)N1CCC[C@H]1C(=O)N1CC(O)C[C@H]1C(=O)NCC(=O)N[C@H](C(=O)N[C@@H](CO)C(=O)N[C@@H]1CSc2ccccc2N(CC(=O)O)C1=O)C1Cc2ccccc2C1 (some centres undefined) | > 10000 |  |  | 
 | 24 | NC(N)=NCCC[C@@H](N)C(=O)N[C@@H](CCCN=C(N)N)C(=O)N1CCC[C@H]1C(=O)N1C[C@H](O)C[C@H]1C(=O)NCC(=O)N[C@@H](Cc1cccs1)C(=O)N[C@@H](CO)C(=O)N1Cc2ccccc2C[C@@H]1C(=O)N1[C@H](C(=O)O)C[C@@H]2CCCC[C@@H]21 | > 10000 | 31.6 |  | 
 | > 1000 | NC(N)=NCCC[C@@H](N)C(=O)N[C@@H](CCCN=C(N)N)C(=O)N1CCC[C@H]1C(=O)N1C[C@H](O)C[C@H]1C(=O)NCC(=O)N[C@@H](Cc1cccs1)C(=O)N[C@@H](CO)C(=O)N1Cc2ccccc2C[C@@H]1C(=O)N1[C@H](C(=O)N[C@@H](CCCN=C(N)N)C(=O)O)C[C@@H]2CCCC[C@@H]21 |  | > 10000 |  | 
0.4 | 0.22 | NCCCC[C@H](N)C(=O)N[C@@H](CCCN=C(N)N)C(=O)N1CCC[C@H]1C(=O)N1CC(O)C[C@H]1C(=O)NCC(=O)N[C@@H](Cc1cccs1)C(=O)N[C@@H](CO)C(=O)N[C@@H]1CSc2ccccc2N(CC(=O)O)C1=O (some centres undefined) (H-KRP[X1]G[2Thi]S-X2) [listing 1 of 2 here] |  | 39.8 |  | 

The remaining lines, values behind:

Compound | Ki [1] [nM] | Ki [3] [nM] | Kb [2] [nM] | Kb [4] [nM] | pKp [2] | pD2 [2]
CC(C)C[C@H](NC(=O)[C@@H]1CCCN1C(=O)[C@H](CO)NC(=O)[C@H](Cc1ccccc1)NC(=O)CNC(=O)[C@@H]1CCCN1C(=O)[C@@H]1CCCN1C(=O)[C@H](CCCN=C(N)N)NC(=O)[C@@H](N)CCCCN)C(=O)O | > 1000 |  | > 10000 | 12.6 |  | 
N=C(N)NCCC[C@@H](N)C(=O)N[C@@H](CCCNC(=N)N)C(=O)N1CCC[C@H]1C(=O)N1CC(O)C[C@H]1C(=O)NCC(=O)N[C@@H](Cc1cccs1)C(=O)N[C@@H](CO)C(=O)N[C@@H]1CSc2ccccc2N(CC(=O)O)C1=O (some centres undefined) | 4.4 | 83 |  |  |  | 
CC(C)C[C@H](NC(=O)[C@@H]1CCCN1C(=O)[C@H](CO)NC(=O)[C@H](Cc1ccccc1)NC(=O)CNC(=O)[C@@H]1CCCN1C(=O)[C@@H]1CCCN1C(=O)[C@@H](N)CCCN=C(N)N)C(=O)O | > 1000 |  | > 10000 | 398 |  | 
NCCCC[C@H](NC(=O)[C@@H](N)CCCCN)C(=O)N[C@@H](CCCN=C(N)N)C(=O)N1CCC[C@H]1C(=O)N1CC(O)C[C@H]1C(=O)NCC(=O)N[C@H](C(=O)N[C@@H](CO)C(=O)N[C@@H]1CSc2ccccc2N(CC(=O)O)C1=O)C1Cc2ccccc2C1 (some centres undefined) (H-KKRP[X1]G[Igl]S-X2) | 62 | 0.035 | 3160 | 3.16 |  | 
NCCCC[C@H](N)C(=O)N[C@@H](CCCN=C(N)N)C(=O)N1CCC[C@H]1C(=O)N1C[C@H](O)C[C@H]1C(=O)NCC(=O)N[C@H](C(=O)N[C@@H](CO)C(=O)N[C@@H]1CSc2ccccc2N(CC(=O)O)C1=O)C1Cc2ccccc2C1 (H-KRP[Hyp]G[Igl]S-X2) | 9.2 | 0.023 | > 10000 | 10 |  | 
NCCCC[C@H](N)C(=O)N[C@@H](CCCN=C(N)N)C(=O)N1CCC[C@H]1C(=O)N1CC(O)C[C@H]1C(=O)NCC(=O)N[C@@H](Cc1cccs1)C(=O)N[C@@H](CO)C(=O)N[C@@H]1CSc2ccccc2N(CC(=O)O)C1=O (some centres undefined) (H-KRP[X1]G[2Thi]S-X2) [listing 2 of 2 here] |  |  |  |  | 4.8 | 
H-RPPGFSPFR-OH [BRADYKININ] |  |  |  |  |  | 7.9
